Reference: PMC7250216 (Biomedicine & pharmacotherapy = Biomedecine & …, 2020)
Bridges are numbered along the chain shown (N, C = ends). Where no end group is shown, it is not given here.

Key:
[1] = tested on: non-transfected CHO-K1 cells; conditions: ref 35 (Pierce et al. 2020); cited from earlier work
[2] = tested on: untransfected CHO-K1 cells; conditions: ref 35 (Pierce et al. 2020); cited from earlier work
[3] = tested on: marmoset vasopressin receptor 1a (mV1aR); assay: FLIPR Membrane Potential; format: cell-based, marmoset (Callithrix jacchus); conditions: mV1aR expressing cells
Procedure, shortened: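 CHO-K1 cells stably expressing the species' V1aR were plated at 0.3 million cells/mL and grown overnight. They were loaded with FMP Blue in Locke's buffer (pH 7.4, 2.3 mM CaCl2) for 45 min at 37°C. After 60 s baseline, log concentrations of peptide were added, with all peptides run in parallel on one plate. Reads were ex 530/em 565 nm every 2 s for 200 s.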

[4] = tested on: membrane hyperpolarization in qV1aR-expressing CHO cells; format: cell-based, Chinese hamster
[5] = tested on: membrane hyperpolarization in mV1aR-expressing CHO cells; format: cell-based, Chinese hamster
[6] = tested on: membrane hyperpolarization in hV1aR-expressing CHO cells; format: cell-based, Chinese hamster
[7] = tested on: intracellular Ca2+ mobilization in hV1aR-expressing CHO cells; format: cell-based, Chinese hamster; conditions: 1 μM final concentration
Procedure, shortened: (§1)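 Stably receptor-transfected CHO-K1 cells were plated at 0.3 million cells/mL and grown overnight. They were loaded for 60 min at 37°C with 4 μM Fluo-3 AM and 0.04% pluronic acid in Locke's buffer (pH 7.4, 2.3 mM CaCl2, 0.5 mM probenecid), then washed four times. Thapsigargin (1 μM final) was given for 5 min. After 60 s baseline, peptide was added and read at ex 488/em 538 nm every 2 s for 200 s.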

[8] = tested on: intracellular Ca2+ mobilization in mV1aR-expressing CHO cells; format: cell-based, Chinese hamster; conditions: 1 μM final concentration
Procedure, shortened: as §1

[9] = tested on: intracellular Ca2+ mobilization in qV1aR-expressing CHO cells; format: cell-based, Chinese hamster; conditions: 1 μM final concentration
Procedure, shortened: as §1

N=C(N)NCCC[C@H](NC(=O)[C@@H]1CCCN1C(=O)[C@@H]1CSSC[C@H](N)C(=O)N[C@@H](Cc2ccc(O)cc2)C(=O)N[C@@H](Cc2ccccc2)C(=O)N[C@@H](CCC(N)=O)C(=O)N[C@@H](CC(N)=O)C(=O)N1)C(=O)NCC(N)=O [AVP, Arginine vasopressin]
Ca2+ mobilization [1]: did not mobilize | induced hyperpolarizing response [2]: absence | shape of concentration response curve, membrane hyperpolarization [3]: U-shaped concentration response curve

CC(=O)OCOC(=O)CN(CC(=O)OCOC(C)=O)c1ccccc1OCCOc1ccccc1N(CC(=O)OCOC(C)=O)CC(=O)OCOC(C)=O [BAPTA-AM, 1,2-Bis(2-aminophenoxy)ethane-N,N,N′,N′-tetraacetic acid tetrakis (acetoxymethyl ester)]
effect of pretreatment on AVP and OT-analog induced membrane hyperpolarization [4]: blocked | effect of pretreatment on AVP and OT-analog induced membrane hyperpolarization [5]: blocked | effect of pretreatment on AVP and OT-analog induced membrane hyperpolarization [6]: blocked

Clc1ccccc1C(c1ccccc1)(c1ccccc1)n1cccn1 [TRAM-34]
effect of pretreatment on AVP and OT-analog induced membrane hyperpolarization [4]: most effective inhibition | effect on SKA-31-induced membrane hyperpolarization [4]: inhibited | effect of pretreatment on AVP and OT-analog induced membrane hyperpolarization [5]: most effective inhibition | effect on SKA-31-induced membrane hyperpolarization [5]: inhibited | effect of pretreatment on AVP and OT-analog induced membrane hyperpolarization [6]: most effective inhibition | effect on SKA-31-induced membrane hyperpolarization [6]: inhibited

CC(C)(O)[C@H]1O[C@H]2CC[C@@]3(C)[C@@](O)(CC[C@H]4Cc5c([nH]c6ccccc56)[C@@]43C)C2=CC1=O [paxilline]
effect on NS-1619-induced membrane hyperpolarization [4]: inhibited | inhibition of AVP or OT-analog induced membrane hyperpolarization [4]: 15-30% | effect of pretreatment on AVP and OT-analog induced membrane hyperpolarization [5]: little to no effect | effect on NS-1619-induced membrane hyperpolarization [5]: inhibited | effect of pretreatment on AVP and OT-analog induced membrane hyperpolarization [6]: little to no effect | effect on NS-1619-induced membrane hyperpolarization [6]: inhibited

C/C=C(/C)C(=O)O[C@H]1C(C)=C2[C@H]([C@@H]1OC(=O)CCCCCCC)[C@@](C)(OC(C)=O)C[C@H](OC(=O)CCC)[C@@]1(O)[C@H]2OC(=O)[C@@]1(C)O [thapsigargin]
effect of pretreatment on AVP and OT-analog induced calcium mobilization [7]: blocked | effect of pretreatment on AVP and OT-analog induced membrane hyperpolarization [4]: eliminated | effect of pretreatment on AVP and OT-analog induced membrane hyperpolarization [5]: eliminated | effect of pretreatment on AVP and OT-analog induced calcium mobilization [8]: blocked | effect of pretreatment on AVP and OT-analog induced calcium mobilization [9]: blocked | effect of pretreatment on AVP and OT-analog induced membrane hyperpolarization [6]: eliminated

apamin: selective inhibitor of SKCa channels (CNCKAPETALCARRCQQH-NH2; disulfide 1-11, 3-15; UniProt P01500 28-45, looked up)
inhibition of AVP or OT-analog induced membrane hyperpolarization [4]: ≤ 10% | inhibition of AVP or OT-analog induced membrane hyperpolarization [5]: ≤ 10% | effect on AVP or Pro^8-OT-induced hyperpolarizing response [6]: did not markedly affect | reduction of Leu^8-OT-induced membrane hyperpolarization [6]: ~ 50%
